The values that follow come from ChEMBL document CHEMBL3102768, “Synthesis, biological evaluation and SAR of 3-benzoates of ingenol for treatment of actinic keratosis and non-melanoma skin cancer” (Bioorg Med Chem Lett, 2014).

Data set [1] addresses Protein kinase C delta type (Homo sapiens, UniProt Q05655). In words: Activation of PKCdelta (unknown origin) after 40 mins. The method in brief: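 In vitro PKCδ phosphorylation of a PKC peptide substrate, with 0.05 mg/mL phosphatidylserine and no diacylglycerol. Compounds were tested as a twelve-point semilog dilution series starting at 10 µM. The reaction was started with ATP and run 40 min at room temperature.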

Data set [2] deals with Keratinocyte. In words: Induction of proimflammatory activity in human primary epidermal keratinocytes assessed as TNFalpha release after 6 hrs relative to ingenol 3-angelate. The data set is classed as functional. The method in brief:
(§1)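 Adult log-phase primary epidermal keratinocytes were seeded at 10,000 cells/well. Cells were incubated with titrated compound for 6 h at 37 °C in 5% CO2. Secreted TNFα was measured by Meso Scale 4-spot cytokine plates. EC50 and Emax were referenced to the maximal response of ingenol 3-angelate.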

Data set [3] is described as follows: Chemical stability of the compound in aqueous buffer with less than 30% organic solvent assessed as compound recovery at pH 7.4 measured over 16 hrs by HPLC analysis. The note with it: read-out: Drug recovery. The data set is classed as physicochemical. The method in brief:
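A DMSO stock was diluted into pre-heated (37 °C) aqueous buffer pH 7.4 to ≤30% v/v organic content. The solution was held at 37 °C in the HPLC autosampler and injected within 5 min, then repeatedly over 16 h. Recovery was taken from the decrease in compound peak area, with UV detection normally at 270 nm.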

The test system of data set [4] is Keratinocyte. In words: Induction of proimflammatory activity in human primary epidermal keratinocytes assessed as IL-8 release after 6 hrs. The data set is classed as functional, cell-based. The method in brief:
(§2)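 Adult log-phase primary epidermal keratinocytes were seeded at 10,000 cells/well. Cells were incubated with titrated compound for 6 h at 37 °C in 5% CO2. Secreted IL8 was measured by Meso Scale 4-spot cytokine plates or by HTRF. EC50 and Emax were referenced to the maximal response of ingenol 3-angelate.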

For data set [5], the system named is Keratinocyte. Description: Induction of proimflammatory activity in human primary epidermal keratinocytes assessed as IL-8 release after 6 hrs relative to ingenol 3-angelate. The data set is classed as functional. The method in brief: as §2
The test system of a further data set is HeLa. Description: Induction of necrosis in human HeLa cells assessed as remaining metabolic activity after 30 mins by resazurin dye-based assay. The data set is classed as functional. The conditions noted are these: 0.5 h, read-out: LC50 (the source's name). The method in brief: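 HeLa cells were exposed to increasing concentrations up to 400 µM for 30 min at 37 °C. Metabolic activity was then measured with a resazurin-based dye (PrestoBlue). LC50 is the concentration giving 50% loss of metabolic activity.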

For data set [6], the system named is Keratinocyte. Description: Induction of proimflammatory activity in human primary epidermal keratinocytes assessed as TNFalpha release after 6 hrs. It is filed as functional, cell-based. The method in brief: as §1
The nature of data set [7]: Immunostimulatory activity in polymorphonuclear leukocytes (unknown origin) assessed as induction of oxidative burst after 40 mins by fluorescence assay relative to ingenol 3-angelate. It is filed as functional. The method in brief: (§3)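 PMN were isolated from fresh buffy coats. Cells were incubated 40 min at ambient temperature with titrated compound (top concentration 10 µM) pre-mixed with hydroethidine. Respiratory burst was read as fluorescence at ex 485/em 579 nm. EC50 is the concentration giving 50% of the maximum effect of ingenol 3-angelate; Emax is the maximal response relative to it.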

Data set [8] is described as follows: Immunostimulatory activity in polymorphonuclear leukocytes (unknown origin) assessed as induction of oxidative burst after 40 mins by fluorescence assay. It is filed as functional, cell-based. The method in brief: as §3

pEC50: −log10 of the molar value.

Protein kinase C delta type, sequence (Q05655 whole entry): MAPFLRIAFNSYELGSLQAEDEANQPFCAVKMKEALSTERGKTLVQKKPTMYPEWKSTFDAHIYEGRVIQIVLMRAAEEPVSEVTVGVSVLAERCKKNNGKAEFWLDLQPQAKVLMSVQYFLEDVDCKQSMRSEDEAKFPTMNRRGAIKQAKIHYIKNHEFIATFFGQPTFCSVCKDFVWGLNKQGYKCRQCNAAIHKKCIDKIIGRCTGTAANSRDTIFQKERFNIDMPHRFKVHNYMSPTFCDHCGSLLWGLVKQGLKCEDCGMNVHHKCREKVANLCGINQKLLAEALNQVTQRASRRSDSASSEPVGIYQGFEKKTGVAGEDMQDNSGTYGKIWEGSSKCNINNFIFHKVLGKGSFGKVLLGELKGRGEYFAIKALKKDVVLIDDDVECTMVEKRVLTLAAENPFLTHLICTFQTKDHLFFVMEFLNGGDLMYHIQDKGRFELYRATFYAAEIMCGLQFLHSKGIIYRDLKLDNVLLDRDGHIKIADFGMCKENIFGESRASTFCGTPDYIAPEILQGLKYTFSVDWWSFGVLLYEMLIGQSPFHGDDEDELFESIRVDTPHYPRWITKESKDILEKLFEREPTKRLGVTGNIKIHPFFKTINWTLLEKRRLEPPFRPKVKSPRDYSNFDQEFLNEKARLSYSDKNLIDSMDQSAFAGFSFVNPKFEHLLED

Usually pEC50 stands for −log10 of the EC50, conventionally taken in molar units. For orientation: Emax means the maximal effect, on the per cent scale that the assay sets. Regarding `CC1=C[C@]23C(=O)[C@@H](C=C(CO)[C@@H](O)[C@]2(O)[C@H]1OC(=O)c1ccccc1Br)[C@H]1[C@@H](C[C@H]3C)C1(C)C`, the negative logarithm of the EC50 (pEC50) is 8.42 in data set [1], 8.64 in the data set with Keratinocyte [4], 8.09 in the data set with Keratinocyte [6] and 8.37 in data set [8]. For the same molecule, the maximal effect (Emax) in the data set on Keratinocyte [2] was determined as 96%; with Keratinocyte [5], 93%; in data set [7], 99%. In addition, in data set [3], the remaining at 16 h is 44%. For the same molecule, the CC50 in the data set with HeLa is 141000 nM.
For the molecule `CC1=C[C@]23C(=O)[C@@H](C=C(CO)[C@@H](O)[C@]2(O)[C@H]1OC(=O)c1ccccc1-c1ccccc1)[C@H]1[C@@H](C[C@H]3C)C1(C)C`, the pEC50 in data set [1] is 8.48; in the data set with Keratinocyte [4], 8.82; with Keratinocyte [6], 8.80; in data set [8] it was 7.80. Also, the Emax with Keratinocyte [2] came to 91%; with Keratinocyte [5] it was 87%; in data set [7], 105%. For the same molecule, in [3], the remaining at 16 h came to 77%. Moreover, the CC50 in the data set with HeLa was 77000 nM.
With `CC1=C[C@]23C(=O)[C@@H](C=C(CO)[C@@H](O)[C@]2(O)[C@H]1OC(=O)c1ccccc1Nc1ccccc1)[C@H]1[C@@H](C[C@H]3C)C1(C)C`, the pEC50 in [1] is 8.38; with Keratinocyte [4] it was 8.43; in the data set with Keratinocyte [6], 8.30; in [8], 7.96. Also, the Emax with Keratinocyte [2] is 120%; in the data set on Keratinocyte [5], 103%; in data set [7], 129%. Moreover, the remaining at 16 h in data set [3] was 58%. Besides, the CC50 with HeLa is 307000 nM.
Consider `CNc1ccccc1C(=O)O[C@H]1C(C)=C[C@]23C(=O)[C@@H](C=C(CO)[C@@H](O)[C@]12O)[C@H]1[C@@H](C[C@H]3C)C1(C)C`, for which the pEC50 is 8.60 in [1], 9.10 in the data set with Keratinocyte [4], 9.00 with Keratinocyte [6] and 8.17 in data set [8]. Further, the Emax in the data set with Keratinocyte [2] is 134%; with Keratinocyte [5], 99%; in data set [7], 113%. In data set [3], the remaining at 16 h came to 68%. The CC50 with HeLa is 95000 nM.
Turning to `CC1=C[C@]23C(=O)[C@@H](C=C(CO)[C@@H](O)[C@]2(O)[C@H]1OC(=O)c1c(C)cccc1N)[C@H]1[C@@H](C[C@H]3C)C1(C)C`, the negative-log EC50 (pEC50) in [1] was 8.10; in the data set with Keratinocyte [4] it was 8.09; in the data set with Keratinocyte [6] it was 7.92; in data set [8], 8.07. In addition, the Emax is 108% in the data set with Keratinocyte [2], 118% in the data set on Keratinocyte [5] and 117% in [7]. Moreover, in [3], the remaining at 16 h was greater than 95%. Further, the CC50 in the data set with HeLa was 146000 nM.
